From PubChem
A selection: hits, their analogues and other compounds. The true share with any hit is near 3.1%.
CHO parental Ca = signal in parental CHO cells, OX1R antagonist counter-screen; parental CHO-K1, ATP-induced calcium, Fluo-8 fluorescence; inhibition, % at 5.6 µM; hit rate 0.63% among 330,000; AID 463079;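 active = inhibition above that plate's mean sample inhibition plus 3 SD, cut at about 26% in these data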;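 note: 0% = ATP-challenged DMSO wells and 100% = DMSO wells without ATP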
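Measured by: calcium-sensitive Fluo-8 fluorescence / Test system: CHO parental line / Controls: ATP-challenged DMSO wells low, unchallenged DMSO wells high / Measure: % inhibition / Compound: single nominal dose of 5.6 µM per compound / Replicates: single well per compound, no replicates / Reagent: ATP as calcium-mobilizing challenge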
OX1R antag-1 = antagonists of human orexin 1 receptor (OX1R). AID 485270. inhibition, % at 6.6 µM. hit rate 1.8% among 330,000. O43613. OX1R-expressing cells, FRET antagonist read-out; in the data active = inhibition mostly above about 38%, no sharp cut-off; inactive = mostly below about 40%;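 note: 0% = agonist challenge alone and 100% = reference antagonist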
Target sequence (O43613 whole entry, looked up): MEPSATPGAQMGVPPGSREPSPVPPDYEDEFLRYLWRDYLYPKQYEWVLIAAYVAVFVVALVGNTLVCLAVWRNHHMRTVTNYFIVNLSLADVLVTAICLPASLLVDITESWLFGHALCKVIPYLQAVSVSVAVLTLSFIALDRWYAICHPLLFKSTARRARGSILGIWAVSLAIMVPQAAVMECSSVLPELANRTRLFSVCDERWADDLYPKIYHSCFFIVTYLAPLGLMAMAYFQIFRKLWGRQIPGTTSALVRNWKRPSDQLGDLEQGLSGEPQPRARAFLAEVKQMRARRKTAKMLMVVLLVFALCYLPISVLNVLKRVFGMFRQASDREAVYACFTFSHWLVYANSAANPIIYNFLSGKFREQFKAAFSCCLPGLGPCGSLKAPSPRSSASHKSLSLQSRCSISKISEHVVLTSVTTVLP
GPR7 antagonist = human neuropeptides B/W receptor 1 antagonism; P48145; GPR7-expressing cells, fluorescence antagonist assay; inhibition, % at 4.4 µM; hit rate 1.1% among 290,000; AID 1861; in the data active = inhibition above about 16%, passing the limit was not always enough;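 note: cells stimulated with the agonist NPW; 0% = agonist with vehicle and 100% = vehicle without agonist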
GalR3 antag = antagonists of human GalR3; AID 651719; HEK293 GalR3-CNG cAMP membrane potential fluorescence; galR3 body fused to GalR1 C-terminus; hit rate 0.44% among 360,000; inhibition, % at 3 µM; O60755;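 active = inhibition above the screen-wide average plus 3 SD, cut at about 13% in these data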;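 note: forskolin and galanin both at EC90 stimulate the cells; cAMP rise reported by CNG channel membrane potential dye signal; 0% = forskolin plus galanin with DMSO and 100% = forskolin alone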
Target sequence (O60755 1-299 limits assumed): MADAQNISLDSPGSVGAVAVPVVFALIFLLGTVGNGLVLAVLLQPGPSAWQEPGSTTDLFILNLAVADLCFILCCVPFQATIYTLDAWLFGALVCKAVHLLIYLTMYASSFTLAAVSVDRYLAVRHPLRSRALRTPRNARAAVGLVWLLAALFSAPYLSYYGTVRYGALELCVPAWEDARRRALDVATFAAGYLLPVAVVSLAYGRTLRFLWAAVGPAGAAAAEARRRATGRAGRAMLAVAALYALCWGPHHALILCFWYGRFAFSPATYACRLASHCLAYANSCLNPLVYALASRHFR
OX1R antag-2 = human HCRTR1 antagonism | O43613 | CHO/OX1R cells, Fluo-8 calcium fluorescence, orexin A | inhibition, % at 5 µM | hit rate 0.43% among 330,000;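 active = inhibition above its plate's threshold, mean inhibition of all tested compounds on the plate plus 3 SD, cut at about 37% in these data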;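 note: 0% = orexin A challenge wells and 100% = SB-334867-A antagonist wells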
GPR7 antag cf = confirmation of human GPR7 antagonists; shares compounds with GPR7 antagonist; GPR7-expressing cells, calcium fluorescence antagonist mode; inhibition, % at 4.4 µM; hit rate 52% among 2,400; in the data active = inhibition above about 24%;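 note: stimulated with the GPR7 agonist NPW; 0% = agonist plus vehicle and 100% = vehicle alone without agonist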
MCHR1 antag = MCHR1 (human) antagonism in GPR7 counter-screen. shares compounds with GPR7 antagonist. inhibition, % at 4.4 µM. MCHR1-expressing cells, fluorescence antagonist assay. AID 2148. hit rate 62% among 2,400; in the data active = inhibition above about 22%;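 note: 0% = vehicle with agonist and 100% = vehicle without agonist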
The depositor's hits bear a star; nt = not tested or not shown.

SMILES | CHO parental Ca | OX1R antag-1 | GPR7 antagonist | GalR3 antag | OX1R antag-2 | GPR7 antag cf | MCHR1 antag
CCc1nc2c(OCc3ccc4c(c3)OCO4)cccn2c1N(C=O)Cc1ccccc1 | nt | nt | nt | -3 | nt | nt | nt
Clc1ccccc1Nc1ncnc2c1nnn2Cc1ccccc1 | -22 | 16 | 34* | -3 | -29 | 24 | 4
Cc1cc(N2CCCCC2)nc(NCc2ccccc2)n1 | 8 | 14 | 84* | -8 | -10 | 73* | 89*
CCNCc1cc(Br)c(OCC(=O)Nc2ccccc2)c(OC)c1 | -12 | 8 | 6 | -2 | -21 | nt | nt
Nn1c(SCc2nc3ccccc3[nH]2)nnc1C1CCCCC1 | -16 | 8 | 22* | -3 | -27 | 13 | -3
Cc1ccc(F)cc1C(=O)N1CCCC1(C)C(=O)NCC(C)C (stereo not drawn) | nt | nt | nt | 0 | nt | nt | nt
COc1cccc(/C=N/NC(=O)C(=O)NCc2ccco2)c1OC | -20 | 14 | -5 | -4 | -18 | nt | nt
COc1ccc(CCNC(=O)C2CCN(S(=O)(=O)c3c(C)noc3C)CC2)cc1OC | -8 | 9 | 29* | -4 | -28 | 16 | 1
O=C(Cc1ccc(-n2cccc2)cc1)N1CCN(c2ccccc2F)CC1 | -23 | 12 | 27* | -2 | -20 | 5 | 8
Cc1ccc(NS(=O)(=O)c2ccc(C(=O)NCc3ccccn3)cc2)cc1 | 0 | 2 | 30* | 4 | 21 | 44* | 33*
CC(C)n1c(=O)c2ccccc2n1Cc1cn(-c2ccccc2)nn1 | nt | nt | nt | -6 | nt | nt | nt
Cc1ccccc1Nc1nc(NCc2ccco2)c2ccccc2n1 | 11 | 38 | 27* | -10 | 10 | 14 | 63*
CC(=O)Nc1ccc(S(=O)(=O)NC2=C(N3CCN(Cc4ccccc4)CC3)C(=O)c3ccccc3C2=O)cc1 | -17 | 34 | 1 | 5 | -18 | nt | nt
O=S(=O)(NC1c2cccc3cccc(c23)C1N1CCNCC1)c1ccc(Cl)cc1 (stereo not drawn) | -21 | 12 | 49* | -8 | -25 | 48* | 47*
CCOc1ccc(Oc2c(/C=N/NC(=O)COc3ccccc3OC)c(C)nn2-c2ccccc2)cc1 | -13 | 9 | 35* | 1 | -36 | 33* | 47*
O=C(C(=O)N1CCN(S(=O)(=O)c2ccc(Cl)cc2)CC1)c1cccc(C(F)(F)F)c1 | nt | nt | nt | -3 | nt | nt | nt
COc1ccc(CN2CCc3c([nH]c4ccccc34)C2)cc1Br | -18 | 10 | 42* | -5 | -22 | 52* | 38*
CN=c1scc(-c2ccc(F)cc2)n1/N=C/c1ccc(O)c(O)c1 | nt | nt | 23* | 1 | nt | 33* | 13
CCN1CCN(Cc2ccc(NC(=O)c3ccc(C)c(NC(=O)C(=O)c4c[nH]c5ccccc45)c3)cc2C(F)(F)F)CC1 | 22 | 46 | 36* | -7 | 9 | 61* | 74*
COC(=O)/C=c1/s/c(=C(\C#N)C(=O)NCc2ccco2)n(-c2ccccc2)c1=O | 20 | 69 | 19 | -4 | 3 | nt | nt
CCOc1ccc(N=C2NC(=O)S/C2=C\c2ccc(Cl)cc2)cc1 | -12 | 16 | -10 | 1 | -14 | nt | nt
Cc1ccc(C2(CCNC(C)c3cccs3)CCOC(C(C)C)C2)cc1 (stereo not drawn) | nt | nt | 10 | -9 | nt | nt | nt
COc1ccc(C=O)cc1CSc1nnc(COc2cccc3cccnc23)o1 | -25 | 42 | 24* | 1 | -25 | 10 | 27*
CN(C)c1ccc(/C=C/c2ccc3c4ccccc4ccc3[n+]2-c2ccccc2)cc1 | nt | nt | 43* | 18* | nt | 79* | 78*
OC(Cc1ccccc1Br)c1ncc(-c2cccc(C(F)(F)F)c2)[nH]1 (stereo not drawn) | nt | nt | nt | -6 | nt | nt | nt
SMILES | CHO parental Ca | OX1R antag-1 | GPR7 antagonist | GalR3 antag | OX1R antag-2 | GPR7 antag cf | MCHR1 antag
COc1ccccc1CNC(=O)c1n[nH]c2ccccc12 | -16 | 5 | 30* | 2 | -33 | 23 | 20
Cc1nc(SCc2nc3ccc(F)cc3[nH]2)c2oc3ccccc3c2n1 | -29 | 33 | nt | 2 | -29 | nt | nt
CC(C(=O)N1CCN(Cc2ccc3c(c2)OCO3)CC1)c1ccc([N+](=O)[O-])cc1 (stereo not drawn) | -20 | 26 | 27* | -4 | -26 | 27* | 27*
COc1ccc(CNC(=O)c2cc3ccccc3oc2=O)cc1 | -20 | 8 | 5 | -4 | -22 | nt | nt
COc1ccc(COn2c(=O)c(C)[n+]([O-])c3ccccc32)cc1OC | -6 | 41 | -8 | 5 | -26 | nt | nt
COc1ccc(OC)c(S(=O)(=O)Nc2cccc3ccccc23)c1 | -48 | 29 | nt | -1 | -6 | nt | nt
COc1ccc(NC(=O)CCn2c(=S)[nH]c3ccccc3c2=O)cc1Cl | nt | nt | nt | -6 | nt | nt | nt
O=C(NCc1cccnc1)c1ccc(COc2cccc3ccccc23)o1 | -28 | 44 | 32* | -6 | -16 | 44* | 43*
COc1ccc(-c2ncn(CCc3ccccc3OC)c2CC(C)C)cc1 | nt | nt | nt | -7 | nt | nt | nt
COc1ccc(N(C)S(=O)(=O)c2cccc(C(=O)NC3CCC(C)CC3)c2)cc1 (stereo not drawn) | -25 | 6 | 40* | -5 | -40 | 36* | 48*
O=C(CCn1ccc2ccccc21)Nc1ccc(N2CCOCC2)cc1 | -4 | 5 | 30* | -3 | -7 | -1 | 5
c1ccc(Nc2ncnc3sc4c(c23)CCC4)cc1 | -15 | 7 | -6 | 1 | -21 | nt | nt
Clc1ccc2c(NCc3ccco3)ncnc2c1 | 3 | 14 | 23* | -1 | 4 | 6 | 16
CCN(C(=O)COC(=O)C1CCC(C(C)(C)C)CC1)c1c(N)n(Cc2ccccc2)c(=O)[nH]c1=O (stereo not drawn) | nt | nt | nt | -7 | nt | nt | nt
O=C(Nc1ccc(Cl)cc1)Nc1ccccc1Sc1ncc([N+](=O)[O-])s1 | 1 | 11 | -3 | 2 | -11 | nt | nt
CC(C)NC(=O)C1(C)CN(S(C)(=O)=O)CC(=O)N1CCc1ccc(O)cc1 (stereo not drawn) | nt | nt | nt | -4 | nt | nt | nt
COn1c(-c2ccccc2)nc2ccc(Cl)cc21 | -15 | 19 | -6 | -2 | -28 | nt | nt
Cc1cccc(N(CC(=O)N2CCCC2)S(=O)(=O)c2ccccc2)c1 | -9 | 6 | 23* | -4 | -15 | -11 | 1
CCCC1(c2ccccc2)NC(=O)N(CC(=O)c2[nH]c(C)c(C(=O)OCC)c2C)C1=O (stereo not drawn) | -13 | -15 | 22* | -6 | 5 | 27* | 45*
O=C(COC(=O)c1ccccc1C(F)(F)F)NC(=O)NCc1ccco1 | -12 | 5 | nt | -6 | -11 | nt | nt
CC(OC(=O)C1=Cc2ccccc2OC1)C(=O)NCC1CCCO1 (stereo not drawn) | nt | nt | nt | 12 | nt | nt | nt
Cc1nn(-c2ccccc2)c(Cl)c1CN(C(=O)CCl)c1ccc(Cl)cc1 | 32 | 1 | 95* | -10 | 16 | 99* | 100*
